Assay [1] addresses T1, RAC-alpha serine/threonine-protein kinase (Homo sapiens, UniProt P31749). Nature of the assay: Inhibition of recombinant AKT1 using GSK3 as substrate assessed as inhibition of [33P]Phosphate incorporation into substrate after 80 mins by scintillation counting. In a few lines:
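Recombinant AKT1 was assayed radiometrically with [33P]-ATP (about 5×10^5 cpm/well) and GSK3(14-27) substrate at 2000 ng/50 µL. Buffer was 60 mM HEPES-NaOH pH 7.5 with 3 mM MgCl2 and 3 mM MnCl2, and compound was added in 10% DMSO. After 80 min at 30 °C the reaction was stopped with 2% phosphoric acid, washed with 0.9% NaCl and 33P incorporation counted by scintillation.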

Assay [2] has as its target T2, Aurora kinase B (Homo sapiens, UniProt Q96GD4). Put plainly: Inhibition of recombinant Aurora B using tetra(LRRWSLG) as substrate assessed as inhibition of [33P]Phosphate incorporation into substrate after 80 mins by scintillation counting.
Assay [3] addresses T3, Focal adhesion kinase 1 (Homo sapiens, UniProt Q05397). Nature of the assay: Inhibition of recombinant FAK using poly(Glu,Tyr)4 as substrate assessed as inhibition of [33P]Phosphate incorporation into substrate after 80 mins by scintillation counting.
In assay [4] the target is T4, Vascular endothelial growth factor receptor 2 (Homo sapiens, UniProt P35968). Put plainly: Inhibition of recombinant VEGFR2 using poly(Glu,Tyr)4 as substrate assessed as inhibition of [33P]Phosphate incorporation into substrate after 80 mins by scintillation counting.
The target of assay [5] is T5, Serine/threonine-protein kinase PLK1 (Homo sapiens, UniProt P53350). Nature of the assay: Inhibition of recombinant PLK1 using RBERCHKtide as substrate assessed as inhibition of [33P]Phosphate incorporation into substrate after 80 mins by scintillation counting. The procedure, abridged: (§1)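 PLK1 (recombinant) was phosphorylating RBER-CHKtide at 2000 ng/50 µL with [33P]-ATP (about 5×10^5 cpm/well). Buffer was 60 mM HEPES-NaOH pH 7.5 with 3 mM MgCl2 and 3 mM MnCl2. After 80 min at 30 °C, 2% phosphoric acid stopped the reaction and wells were washed with saline. Incorporated 33P was counted, with residual activity relative to enzyme-free and inhibitor-free controls.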
T5 sequence (P53350 whole entry): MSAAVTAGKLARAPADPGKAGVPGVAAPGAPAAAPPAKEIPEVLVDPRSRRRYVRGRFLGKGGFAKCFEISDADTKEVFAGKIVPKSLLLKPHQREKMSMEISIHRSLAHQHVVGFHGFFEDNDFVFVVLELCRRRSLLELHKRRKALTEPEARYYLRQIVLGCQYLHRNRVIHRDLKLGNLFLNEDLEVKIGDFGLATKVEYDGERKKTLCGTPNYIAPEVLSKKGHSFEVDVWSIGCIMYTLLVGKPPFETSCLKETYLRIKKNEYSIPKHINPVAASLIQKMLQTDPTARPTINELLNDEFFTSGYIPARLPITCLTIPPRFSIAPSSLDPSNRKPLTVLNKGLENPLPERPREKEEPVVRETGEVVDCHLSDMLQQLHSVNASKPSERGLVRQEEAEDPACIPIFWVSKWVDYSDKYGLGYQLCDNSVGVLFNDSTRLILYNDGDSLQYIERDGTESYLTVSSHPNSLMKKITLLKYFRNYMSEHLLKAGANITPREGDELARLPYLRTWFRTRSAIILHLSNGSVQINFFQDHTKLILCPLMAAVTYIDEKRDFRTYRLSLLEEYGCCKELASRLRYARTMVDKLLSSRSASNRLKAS

Assay [6] has as its target T1, RAC-alpha serine/threonine-protein kinase. Nature of the assay: Inhibition of recombinant AKT1 using GSK3 as substrate assessed as inhibition of [33P]Phosphate incorporation into substrate at <10 uM after 80 mins by scintillation counting. The procedure, abridged: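 Recombinant AKT1 was assayed radiometrically with [33P]-ATP (about 5×10^5 cpm/well) and GSK3(14-27) substrate at 2000 ng/50 µL. Buffer was 60 mM HEPES-NaOH pH 7.5 with 3 mM MgCl2 and 3 mM MnCl2, and compound was added in 10% DMSO. After 80 min at 30 °C the reaction was stopped with 2% phosphoric acid, washed with 0.9% NaCl and 33P incorporation counted by scintillation. Residual activity was set against no-enzyme and no-inhibitor controls.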

Assay [7] addresses T2, Aurora kinase B. Nature of the assay: Inhibition of recombinant Aurora B using tetra(LRRWSLG) as substrate assessed as inhibition of [33P]Phosphate incorporation into substrate at <10 uM after 80 mins by scintillation counting. The procedure, abridged: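 Recombinant Aurora B was assayed with [33P]-ATP (about 5×10^5 cpm/well) and tetra(LRRWSLG) substrate at 500 ng/50 µL. Buffer was 60 mM HEPES-NaOH pH 7.5 with 3 mM MgCl2 and 3 mM MnCl2. Incubation ran 80 min at 30 °C and was stopped with 2% phosphoric acid, then washed with saline. Bound 33P was counted by scintillation, with activity normalised to no-enzyme (0%) and no-inhibitor (100%) controls.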

Assay [8] has as its target T3, Focal adhesion kinase 1. Put plainly: Inhibition of recombinant FAK using poly(Glu,Tyr)4 as substrate assessed as inhibition of [33P]Phosphate incorporation into substrate at <10 uM after 80 mins by scintillation counting. In a few lines:
(§2)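 FAK and VEGF-R2 were each tested as recombinant kinase with poly(Glu,Tyr)4:1 substrate at 125 ng/50 µL and [33P]-ATP (about 5×10^5 cpm/well). Buffer was 60 mM HEPES-NaOH pH 7.5 with 3 mM MgCl2 and 3 mM MnCl2. Reactions ran 80 min at 30 °C and were quenched with 2% phosphoric acid and washed with 0.9% NaCl. Scintillation counts were normalised between no-enzyme and uninhibited controls.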

The target of assay [9] is T4, Vascular endothelial growth factor receptor 2. Nature of the assay: Inhibition of recombinant VEGFR2 using poly(Glu,Tyr)4 as substrate assessed as inhibition of [33P]Phosphate incorporation into substrate at <10 uM after 80 mins by scintillation counting. In a few lines: as §2
Assay [10] deals with T5, Serine/threonine-protein kinase PLK1. Put plainly: Inhibition of recombinant PLK1 using RBERCHKtide as substrate assessed as inhibition of [33P]Phosphate incorporation into substrate at <10 uM after 80 mins by scintillation counting. In a few lines:
as §1

For assay [11], the target named is T6, NUAK family SNF1-like kinase 1 (Homo sapiens) (UniProt O60285).
T6 sequence (whole entry): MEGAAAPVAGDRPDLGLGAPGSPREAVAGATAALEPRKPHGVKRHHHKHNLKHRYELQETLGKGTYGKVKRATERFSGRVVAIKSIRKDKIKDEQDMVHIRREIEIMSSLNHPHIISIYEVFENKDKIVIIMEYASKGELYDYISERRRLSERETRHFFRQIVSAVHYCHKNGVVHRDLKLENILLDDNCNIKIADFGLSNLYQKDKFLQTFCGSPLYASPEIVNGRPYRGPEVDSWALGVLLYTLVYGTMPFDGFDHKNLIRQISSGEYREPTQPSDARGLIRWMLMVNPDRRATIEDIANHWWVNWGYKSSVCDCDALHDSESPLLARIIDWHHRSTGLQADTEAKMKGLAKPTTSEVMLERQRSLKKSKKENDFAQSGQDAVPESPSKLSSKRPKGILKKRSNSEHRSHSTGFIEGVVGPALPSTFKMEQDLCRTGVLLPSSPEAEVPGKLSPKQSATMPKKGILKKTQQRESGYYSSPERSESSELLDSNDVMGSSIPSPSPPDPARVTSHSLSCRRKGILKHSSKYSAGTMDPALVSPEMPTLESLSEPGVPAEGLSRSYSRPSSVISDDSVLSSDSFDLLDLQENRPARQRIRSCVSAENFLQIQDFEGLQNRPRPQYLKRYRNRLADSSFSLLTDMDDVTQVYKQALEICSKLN
Nature of the assay: Inhibition of recombinant ARK5 at <10 uM by radiometric kinase assay. The procedure, abridged: (§3)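 Recombinant kinases were tested in a radiometric 33P-ATP assay in 60 mM HEPES-NaOH pH 7.5 with 3 mM MgCl2 and 3 mM MnCl2, with compound added in 10% DMSO. Incubation was 80 min at 30 °C, stopped with 2% phosphoric acid and washed. 33P incorporation was scintillation-counted, and activity was scaled between no-enzyme and no-inhibitor controls.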

The target of assay [12] is Tyrosine-protein kinase receptor UFO (Homo sapiens) (UniProt P30530). Nature of the assay: Inhibition of recombinant AXL at <10 uM by radiometric kinase assay. In a few lines:
as §3

Assay [13] deals with Insulin-like growth factor 1 receptor (Homo sapiens) (UniProt P08069). Put plainly: Inhibition of recombinant IGF1R at <10 uM by radiometric kinase assay. In a few lines: as §3
The target of assay [14] is Hepatocyte growth factor receptor (Homo sapiens) (UniProt P08581). Nature of the assay: Inhibition of recombinant MET at <10 uM by radiometric kinase assay. In a few lines: as §3
Hepatocyte growth factor receptor (Homo sapiens), sequence (P08581 whole entry): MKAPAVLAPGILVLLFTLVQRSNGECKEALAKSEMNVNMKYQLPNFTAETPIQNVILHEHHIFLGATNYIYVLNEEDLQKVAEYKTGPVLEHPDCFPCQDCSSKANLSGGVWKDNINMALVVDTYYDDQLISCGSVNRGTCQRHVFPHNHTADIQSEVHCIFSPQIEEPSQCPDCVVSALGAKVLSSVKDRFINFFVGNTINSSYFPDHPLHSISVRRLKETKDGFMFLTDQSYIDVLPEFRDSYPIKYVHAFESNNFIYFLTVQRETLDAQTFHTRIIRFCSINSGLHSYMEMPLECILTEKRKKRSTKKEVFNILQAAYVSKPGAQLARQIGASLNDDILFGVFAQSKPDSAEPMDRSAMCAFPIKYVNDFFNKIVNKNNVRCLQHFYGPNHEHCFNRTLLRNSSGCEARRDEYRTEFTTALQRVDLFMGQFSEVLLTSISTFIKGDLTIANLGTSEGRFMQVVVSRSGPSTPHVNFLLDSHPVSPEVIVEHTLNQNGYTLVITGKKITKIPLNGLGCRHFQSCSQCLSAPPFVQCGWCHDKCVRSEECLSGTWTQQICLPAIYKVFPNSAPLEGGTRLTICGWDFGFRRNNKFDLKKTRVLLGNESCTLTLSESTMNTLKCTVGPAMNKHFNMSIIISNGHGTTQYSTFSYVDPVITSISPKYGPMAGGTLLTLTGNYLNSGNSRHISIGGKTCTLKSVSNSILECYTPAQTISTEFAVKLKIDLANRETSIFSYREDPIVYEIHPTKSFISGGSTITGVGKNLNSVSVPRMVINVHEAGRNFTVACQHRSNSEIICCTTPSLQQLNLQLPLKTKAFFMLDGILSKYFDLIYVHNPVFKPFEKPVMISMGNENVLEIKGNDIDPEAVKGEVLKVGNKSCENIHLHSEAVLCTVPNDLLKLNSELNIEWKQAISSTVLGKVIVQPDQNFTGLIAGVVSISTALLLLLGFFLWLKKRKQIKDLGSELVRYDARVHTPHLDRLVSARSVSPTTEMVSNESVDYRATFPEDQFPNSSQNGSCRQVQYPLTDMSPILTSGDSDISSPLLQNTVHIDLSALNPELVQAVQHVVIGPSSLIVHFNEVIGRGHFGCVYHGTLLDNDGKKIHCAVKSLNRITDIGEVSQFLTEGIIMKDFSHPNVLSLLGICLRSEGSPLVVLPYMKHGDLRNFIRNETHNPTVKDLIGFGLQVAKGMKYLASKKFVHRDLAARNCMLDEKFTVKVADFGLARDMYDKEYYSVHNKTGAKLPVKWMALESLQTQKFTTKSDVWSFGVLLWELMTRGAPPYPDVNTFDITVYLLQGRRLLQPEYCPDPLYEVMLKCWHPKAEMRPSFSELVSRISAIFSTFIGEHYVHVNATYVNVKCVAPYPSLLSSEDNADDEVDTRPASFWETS
The target of assay [15] is Serine/threonine-protein kinase N1 (Homo sapiens) (UniProt Q16512). Put plainly: Inhibition of recombinant PRK1 at <10 uM by radiometric kinase assay. In a few lines: as §3
Serine/threonine-protein kinase N1 (Homo sapiens), sequence (Q16512 2-942 limits assumed): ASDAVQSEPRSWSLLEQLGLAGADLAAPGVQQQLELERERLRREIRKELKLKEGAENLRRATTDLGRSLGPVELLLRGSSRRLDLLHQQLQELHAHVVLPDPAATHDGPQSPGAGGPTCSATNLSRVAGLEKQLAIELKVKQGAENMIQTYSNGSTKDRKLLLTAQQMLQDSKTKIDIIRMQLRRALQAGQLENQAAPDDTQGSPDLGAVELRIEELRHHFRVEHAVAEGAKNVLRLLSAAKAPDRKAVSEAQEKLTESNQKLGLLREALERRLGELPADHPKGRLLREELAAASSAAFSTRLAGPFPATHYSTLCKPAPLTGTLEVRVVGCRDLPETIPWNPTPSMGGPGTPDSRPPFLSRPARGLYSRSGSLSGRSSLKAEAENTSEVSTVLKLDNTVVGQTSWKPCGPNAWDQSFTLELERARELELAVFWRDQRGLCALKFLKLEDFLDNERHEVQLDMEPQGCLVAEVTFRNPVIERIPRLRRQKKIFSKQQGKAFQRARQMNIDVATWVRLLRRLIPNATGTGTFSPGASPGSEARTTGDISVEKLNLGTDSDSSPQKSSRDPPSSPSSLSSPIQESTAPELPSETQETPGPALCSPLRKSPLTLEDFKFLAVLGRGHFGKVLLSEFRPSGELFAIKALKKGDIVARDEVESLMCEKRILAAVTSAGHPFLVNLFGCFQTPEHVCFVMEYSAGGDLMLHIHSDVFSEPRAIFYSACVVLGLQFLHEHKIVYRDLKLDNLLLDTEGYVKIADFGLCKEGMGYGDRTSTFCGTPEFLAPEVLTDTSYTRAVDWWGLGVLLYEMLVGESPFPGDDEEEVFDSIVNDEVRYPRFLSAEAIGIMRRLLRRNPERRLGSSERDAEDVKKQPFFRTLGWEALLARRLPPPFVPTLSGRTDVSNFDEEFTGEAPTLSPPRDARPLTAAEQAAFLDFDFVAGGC
For assay [16], the target named is Proto-oncogene tyrosine-protein kinase Src (Homo sapiens) (UniProt P12931). Nature of the assay: Inhibition of recombinant SRC at <10 uM by radiometric kinase assay. The procedure, abridged:
as §3

Activity calls are given as the source filed them. The rule behind the calls is not given here.

By IC50 is commonly meant the point on the concentration scale where inhibition reaches its midpoint.

Proto-oncogene tyrosine-protein kinase Src (Homo sapiens), sequence (P12931 2-536 limits assumed): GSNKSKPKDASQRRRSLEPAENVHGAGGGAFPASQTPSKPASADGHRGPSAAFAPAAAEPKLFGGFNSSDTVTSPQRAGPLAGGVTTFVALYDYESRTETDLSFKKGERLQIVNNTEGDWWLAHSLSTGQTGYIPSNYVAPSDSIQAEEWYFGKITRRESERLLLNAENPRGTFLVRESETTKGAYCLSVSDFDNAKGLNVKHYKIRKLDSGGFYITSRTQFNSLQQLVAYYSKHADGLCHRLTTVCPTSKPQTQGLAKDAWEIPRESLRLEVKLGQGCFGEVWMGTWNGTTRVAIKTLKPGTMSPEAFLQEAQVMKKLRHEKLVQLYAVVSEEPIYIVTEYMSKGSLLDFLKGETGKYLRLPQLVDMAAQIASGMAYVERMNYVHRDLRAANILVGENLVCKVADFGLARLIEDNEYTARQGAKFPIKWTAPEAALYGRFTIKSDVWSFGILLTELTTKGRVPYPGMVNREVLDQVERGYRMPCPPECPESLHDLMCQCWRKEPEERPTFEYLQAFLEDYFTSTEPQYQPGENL
T1 sequence (P31749 whole entry): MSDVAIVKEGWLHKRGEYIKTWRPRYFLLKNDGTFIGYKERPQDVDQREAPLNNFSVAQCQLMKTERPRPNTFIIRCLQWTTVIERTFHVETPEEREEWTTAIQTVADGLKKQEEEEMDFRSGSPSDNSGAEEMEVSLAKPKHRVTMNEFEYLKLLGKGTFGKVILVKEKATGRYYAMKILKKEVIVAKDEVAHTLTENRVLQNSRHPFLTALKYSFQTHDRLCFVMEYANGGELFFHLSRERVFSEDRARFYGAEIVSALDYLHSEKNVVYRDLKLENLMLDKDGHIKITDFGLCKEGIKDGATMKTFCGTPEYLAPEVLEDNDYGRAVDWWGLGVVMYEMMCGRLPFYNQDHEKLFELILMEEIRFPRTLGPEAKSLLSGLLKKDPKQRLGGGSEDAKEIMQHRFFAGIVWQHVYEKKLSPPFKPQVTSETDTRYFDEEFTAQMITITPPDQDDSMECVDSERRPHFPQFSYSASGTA
Tyrosine-protein kinase receptor UFO (Homo sapiens), sequence (P30530 whole entry): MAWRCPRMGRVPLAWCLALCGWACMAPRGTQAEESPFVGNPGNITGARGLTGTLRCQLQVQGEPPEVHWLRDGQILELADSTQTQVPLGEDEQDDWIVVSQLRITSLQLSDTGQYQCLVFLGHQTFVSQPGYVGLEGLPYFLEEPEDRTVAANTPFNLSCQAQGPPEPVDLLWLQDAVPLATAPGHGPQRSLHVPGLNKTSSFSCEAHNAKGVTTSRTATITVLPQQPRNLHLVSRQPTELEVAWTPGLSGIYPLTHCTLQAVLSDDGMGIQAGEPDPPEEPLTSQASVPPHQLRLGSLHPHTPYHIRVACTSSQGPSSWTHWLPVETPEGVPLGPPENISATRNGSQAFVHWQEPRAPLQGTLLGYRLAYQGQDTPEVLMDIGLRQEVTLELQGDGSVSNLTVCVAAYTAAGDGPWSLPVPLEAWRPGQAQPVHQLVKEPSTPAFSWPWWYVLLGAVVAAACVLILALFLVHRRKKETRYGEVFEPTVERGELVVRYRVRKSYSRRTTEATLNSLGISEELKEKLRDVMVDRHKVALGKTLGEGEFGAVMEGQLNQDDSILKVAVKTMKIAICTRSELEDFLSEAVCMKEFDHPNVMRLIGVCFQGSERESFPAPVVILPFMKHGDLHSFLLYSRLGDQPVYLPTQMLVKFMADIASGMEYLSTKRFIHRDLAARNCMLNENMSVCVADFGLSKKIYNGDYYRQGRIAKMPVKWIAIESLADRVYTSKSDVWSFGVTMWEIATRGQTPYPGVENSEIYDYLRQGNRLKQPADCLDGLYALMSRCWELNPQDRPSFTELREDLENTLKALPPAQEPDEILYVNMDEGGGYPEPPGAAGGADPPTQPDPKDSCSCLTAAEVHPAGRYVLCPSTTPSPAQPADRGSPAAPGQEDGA

As to `CCOc1ccc(Nc2nccc(-c3nc4ccccc4n3C)n2)cc1`, the IC50 (in [1]; on Aurora kinase B [2]; on Focal adhesion kinase 1 [3]; in assay [4]; in [5]) was greater than 100 µM throughout. The inhibition result (in assay [6]; on Aurora kinase B [7]; at Focal adhesion kinase 1 [8]; in assay [9]; in assay [10]; in [11]) was “inactive” each time. The inhibition result in assay [12], in assay [13], in assay [14], in assay [15] and in assay [16] was “inactive” throughout.
Consider `Cn1c(=O)c2ccc(-c3nc4ccccc4n3C)nc2n(C)c1=O`, for which the IC50 came to 92 µM at Focal adhesion kinase 1 [3] and 85 µM in assay [4]. For the same molecule, the inhibition result (in assay [6]; at Focal adhesion kinase 1 [8]; in assay [9]; in assay [10]; in assay [11]; in assay [12]) was “inactive” throughout. For the same molecule, the inhibition result in [13], in assay [14], in assay [15] and in assay [16] was “inactive” in each case.
As to `Cn1c(-c2ccnc(Nc3ccc(O)c(Cl)c3)n2)nc2ccccc21`, the IC50 in assay [1] is greater than 100 µM; on Aurora kinase B [2], 7 µM; at Focal adhesion kinase 1 [3], 10.4 µM; in [4], 7.5 µM; in [5], 6 µM.
As to `Cn1c(-c2ccnc(Nc3cccc(O)c3)n2)nc2ccccc21`, the IC50 in assay [1] is greater than 100 µM; on Aurora kinase B [2] it was 5.5 µM; on Focal adhesion kinase 1 [3], 5.2 µM; in assay [4] it was 3.2 µM; in [5] it was 3.7 µM.
As for `Cn1c(-c2ccnc(Nc3ccc(N4CCOCC4)cc3)n2)nc2ccccc21`, the IC50 in assay [1] is greater than 100 µM; at Aurora kinase B [2], greater than 100 µM; on Focal adhesion kinase 1 [3] it was 24 µM; in assay [4] it was 69 µM; in assay [5] it was greater than 100 µM. Also, the inhibition entry (in assay [6]; on Aurora kinase B [7]; on Focal adhesion kinase 1 [8]; in [9]; in assay [10]; in [11]) was “inactive” throughout. Further, the inhibition result in assay [12], in assay [13], in assay [14], in [15] and in assay [16] was “inactive” in each case.
On to `Cn1c(-c2ccnc(Nc3ccc(Cl)cc3)n2)nc2ccccc21`, for which the IC50 in [1] was 41 µM; on Focal adhesion kinase 1 [3], 69 µM; in assay [4] it was 38 µM. Besides, the inhibition entry (in assay [6]; at Focal adhesion kinase 1 [8]; in assay [9]; in [10]; in [11]; in [12]) was “inactive” each time. The inhibition entry in assay [13], in assay [14], in assay [15] and in assay [16] was “inactive” in each case.
Regarding `Cn1c(-c2ccnc(Nc3ccccc3)n2)nc2ccccc21`, the IC50 was greater than 100 µM in [1]; greater than 100 µM at Aurora kinase B [2]; 38 µM at Focal adhesion kinase 1 [3]; 13.4 µM in [4]; 60 µM in assay [5]. For the same molecule, the inhibition entry (in assay [6]; at Aurora kinase B [7]; on Focal adhesion kinase 1 [8]; in assay [9]; in assay [10]; in assay [11]) was “inactive” each time. For the same molecule, the inhibition result in assay [12], in assay [13], in assay [14], in assay [15] and in [16] was “inactive” throughout.
In the case of `Cn1c(-c2ccnc(Nc3ccc(O)cc3)n2)nc2ccccc21`, the IC50 in [1] is greater than 100 µM; at Aurora kinase B [2] it was 11.1 µM; at Focal adhesion kinase 1 [3] it was 11.4 µM; in assay [4], 9.2 µM; in assay [5], 12 µM.
As for `Cc1ccc(Nc2nccc(-c3nc4ccccc4n3C)n2)cc1`, the IC50 at Focal adhesion kinase 1 [3] stood at 58 µM; in assay [4], 25 µM. The inhibition result (in assay [6]; at Focal adhesion kinase 1 [8]; in [9]; in [10]; in assay [11]; in assay [12]) was “inactive” each time. Further, the inhibition entry in assay [13], in [14], in [15] and in assay [16] was “inactive” throughout.

The values are drawn from ChEMBL document CHEMBL2034932, “2-Anilino-4-(benzimidazol-2-yl)pyrimidines--a multikinase inhibitor scaffold with antiproliferative activity toward cancer cell lines” (Eur J Med Chem, 2012).
